Test system: MS2 coat protein
Experiment: apparent Kd, MS2 coat protein; higher = weaker binding; RNA-MaP array; FMN 200 µM where present
In short: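 Each design was made on Illumina sequencing-chip clusters by stalled E. coli RNA polymerase and titrated with SNAP-549-labelled MS2 coat protein from 0.7 or 1.5 nM, doubling to 3 µM, in the absence and then the presence of constant ligand. The buffer was 100 mM Tris-HCl pH 7.5, 80 mM KCl, 4 mM MgCl2, BSA, DTT, yeast tRNA and Tween-20. The apparent Kd is the median of filtered per-cluster fits of binding curves, with green signal normalised to red-channel RNA signal and control-cluster median Fmax.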

[1] = designed as: OFF switch for flavin mononucleotide, no ligand
[2] = ligand present: flavin mononucleotide, designed as: OFF switch for flavin mononucleotide
[3] = designed as: ON switch for flavin mononucleotide, no ligand
[4] = ligand present: flavin mononucleotide, designed as: ON switch for flavin mononucleotide

| Sequence | apparent Kd [1] | apparent Kd [2] | apparent Kd [3] | apparent Kd [4] |
| --- | --- | --- | --- | --- |
| CGGUGACGUGUAGGAUAUGGCGCUGGGUUUUGCCCAGAAGGACAUGAGGAUCACCCAUGUGGUAGAGGGCUGGCGGCCGCCCGU | 17.1 nM | 21.6 nM |  |  |
| CGGAACAUGAGGAUCACCCAUGUAGCUACUUAAAGGUGCUACAGAAGGGACAUUGCGCGUCAUGGUCAGGAUAUGUAGGGCGGA |  |  | 148 nM | 62.4 nM |
| UGGUACAUGGGAGGAUAUGGGUUGAUAACAUGAGGAUCACCCAUGUUAAAUAAGCCGAGAGGCUACCAGAAGGCCCAUGUACCU |  |  | 7.29 nM | 4.99 nM |
| GCUAGUAUUGCAGGAUAUUGAGAUUAAUUAAGGCAAGAAGGGCAUUACAUGAGGAUCACCCAUGUUUUCCUUAGUCAUACUAGC | 7.12 nM | 7.4 nM |  |  |
| ACUUGUUACUUAUUCAUUGAUUUGUAGGAUAUACGUACAUGAGGAUCACCCAUGUUACAUGUUAUGUAGAAGGACAUCUAAUUU | 12.2 nM | 12.6 nM |  |  |
| AAUAACAGAGGAUAUACUAUUUUAUGUGUUUAUUGUUUUAAACAUGAGGAUCACCCAUGUAGAAGGCUGAAUAA | 29.3 nM | 44.3 nM |  |  |
| GUUUUGUAAGAGAAGGAGGACUUCAUGAGGAUCACCCAUGUGUUAGUACUUAGGAUAUUUGACAACAUGAGGAUCACCCAUGUC |  |  | 57.8 nM | 57.9 nM |
| UUUUAACAUGAGGAUCACCCAUGUCGUUCAAAUCAAGGAUAUCAGACGUGUACACACGCCUGAGAAGGUGAAGCUC |  |  | 51.1 nM | 132 nM |
| UUCCAACGAGGAUAUCGAUGGUGGAACAUGAGGAUCACCCAUGUAUGAGAUAUUGUAGUUCGAGAAGGCGUUCAGU | 36.9 nM | 32.2 nM |  |  |
| CGUUAUUCAGGAUAUGGCGUGUUAUACAUGAGGAUCACCCAUGUAGAUCCUGGUUAGGCCUCAGAAGGGAAUGUUC | 43.7 nM | 37.8 nM |  |  |
| ACAUGCAUAGCGAUAUGAUCGAAAAGUCAUGUCGCAAAAUUUAGAAGGACAUGAGGAUCACCCAUGUAGGAUAUGGGAGCAUGA |  |  | 57.9 nM | 13.2 nM |
| AAAAAACAUGAGGAUCACCCAUGUCAGGAUAUCGUAAAAAAAAAAAAAAAAAAAAAUGCGAGAAGGGACUGGAA | 87.4 nM | 125 nM |  |  |
| ACGGCAGUCAGAGGAUAUGGUUACAUGAGGAUCACCCAUGUCAAGGGUCUAAUUAAGUAUAACUACUAGAAGGCUGAAGGCCUA | 154 nM | 113 nM |  |  |
| UACUUCCGAGGAUAUACAUGAGGAUCACCCAUGUGCUUCAGCAUUUUUUGAUGCAUGGGUAGAAGGCGGUAGUU | 315 nM | 270 nM |  |  |
| AGAACAUGAGGAUCACCCAUGUAAAGGUCGGUCAAUAAGGGUGAGGAUAUGCUUAAAAUAAGGUAGCAGAAGGUACUUGGUGCA |  |  | 398 nM | 508 nM |
| GGAUAGGACAGAGGAUAUACGUGCUAGAGAUACUAGCAAAAUUUCCUCACAUGAGGAUCACCCAUGUAGAAGGCUGCCCUAUCG | 13.8 nM | 374 nM |  |  |
| ACAUGAGGAUCACCCAUGUUUACAUGGAUUAUUAAUCUUUGAUAGGAUAUGUUAGUUAAGUAUUUACAGAAGGAUCAAUACCAA | 15.9 nM | 12.2 nM |  |  |
| AAACAUGUCCGAGGAUAUCUGAGAUCAUUUUCAAGAGAAGGCGGACAUGAGGAUCACCCAUGUCUCUCCUCAUCAACUCCAAAG | 7.22 nM | 35.6 nM |  |  |

| Sequence | apparent Kd [1] | apparent Kd [2] | apparent Kd [3] | apparent Kd [4] |
| --- | --- | --- | --- | --- |
| GCGAUUUUGUAAGGAUAUACACGAGUUUCAAGUGUAGAAGGUACUUACAUGAGGAUCACCCAUGUAUACUUGGAUAAUAGUCGC |  |  | 27.9 nM | 23.3 nM |
| AAAAAACAUGAGGAUCACCCAUGUGAAAAUAUGGGAGGAUAUACAAACACGAAAGUGAAAGUAGAAGGCCUAAAAA |  |  | 97 nM | 25.6 nM |
| UUGGACGUCGUAGGAUAUGUAGGAUAUUCCUACAUGAGGAUCACCCAUGUUGACAUGGAAGAAGGACAGAAGGACUAUGUCCAU |  |  | 195 nM | 8.53 nM |
| GGUACACAUGAGGAUCACCCAUGUCGUAUGACAUGAGGAUAUGUACAGACUUCGGUCUGUACAGAAGGCAUGUGUC |  |  | 28.1 nM | 445 nM |
| UCUCGGUGUUCAGGAUAUGCAUCAAGGUUGUACGCAGAAGGGAACAUGAGGAUCACCCAUGUGUCCGAGCUGGGACGAGGGACG | 37.9 nM | 188 nM |  |  |
| UGGUACUAGGGAGGAUAUGGGAAGAUACAUGAGGAUCACCCAUGUUUAAGAAUGCCGAGAGGCAACUAGAAGGCCCUAGUACCA |  |  | 529 nM | 19.2 nM |
| CGCUACGUUUCGUAGCAGCUAGGUGAGGAUAUUCAAUUUUUCACAUGAGGAUCACCCAUGUAUGUGAAGAAGGCGCCUAGAAAA |  |  | 11 nM | 4.78 nM |
| AAUAGGCUCGCGCAGGAUAUGGAUCAUUCCACAUGAGGAUCACCCAUGUUAAGGAGCCCUUGCAUCCAGAAGGGUGUUGGUCUUU |  |  | 35.7 nM | 13.1 nM |
| UGUCGGAGCAGAGGAUAUUACAUGAGGAUCACCCAUGUAUGAACCAAUAGCUGGAAACAGCAAUGUAAGAAGGUUGCUCCGACA | 7.29 nM | 46.7 nM |  |  |
| UUUUAACAUGAGGAUCACCCAUGUGAGGAUAUCGAAAUUUAUAUUAAUAUUAAUUAAUCGAGAAGGCACAUUUU | 106 nM | 113 nM |  |  |
| GGGCCGAUAGGAUAUACAUGAGGAUCACCCAUGUAUGCUUAGAAGCGGCAAUCCUUAUGUAGAAGGGUCAGGCU | 37.1 nM | 33.4 nM |  |  |
| UCACACCACGUUAGGAUAUCGCUGGACAAAACUGGCGAGAAGGAACAUGAGGAUCACCCAUGUGACUUCAAGGU | 16.2 nM | 18.5 nM |  |  |
| GAGAAGUCAGGAUAUGCAUGGCGGGACUUGCGUCGUGGCGUGCAGAAGGGACAUGAGGAUCACCCAUGUAAAGC | 45.4 nM | 39.5 nM |  |  |
| UAAUAAUAAUAAUAAUCCUGCAUACAUGAGGAUCACCCAUGUAAGGAUAUCGUCAGGAAUACUGACGAGAAGGUACAUAGCAGG | 15.8 nM | 19.3 nM |  |  |
| CUGCUCGUAGAGAAGGCGUGGGCACAUGAGGAUCACCCAUGUCGCAGUACGAGGAUAUUUGCCGGCCCGCCCAAAAUGGCGCGA |  |  | 220 nM | 96.2 nM |
| GGGUACUUCGGAGGAUAUCAUGUAAAUACAUGAGGAUCACCCAUGUCGAUGGAGACAUCGGAGAUUGAGAAGGCCGAUGUACCG |  |  | 171 nM | 9.34 nM |
| GUGCGGGUGCCACAGGAUAUACGUGGAUCGACAUGAGGAUCACCCAUGUAUAUCCUAAUAAUUGCGUAGAAGGGUGGUCAGCCGU |  |  | 845 nM | 149 nM |
| AGUCGGAGCAGAGGAUAUAUACAUGAGGAUCACCCAUGUAAAUGAAUAAGCUGGAAACAGCAAGUAUAGAAGGCUGCUCCGACA | 14.5 nM | 16.2 nM |  |  |

— the EternaBench riboswitch data
